Converted amounts (≈) assume the structure as drawn.
What was measured:
[1] = test system: Mycobacterium tuberculosis; test: Antimycobacterial activity against Mycobacterium tuberculosis H37Rv ATCC 27294 after 7 days by MABA method; assay type: functional; settings: H37Rv ATCC 27294, 168 h
Outline: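 Inoculum from fresh LJ culture resuspended in 7H9-S (7H9 broth, 0.1% casitone, 0.5% glycerol, OADC), adjusted to McFarland No. 1 and diluted 1:20. Drug stocks diluted in 7H9-S to four-fold the highest final concentration. Plates sealed and incubated at 37 °C in normal atmosphere for 7 days, then alamar blue added.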

[2] = Cytotoxicity against HEK293T cells assessed as inhibition of cell growth at 50 ug/mL after 72 hrs by MTT assay; assay type: cell-based, HEK-293T; settings: human, read-out: GI
Outline: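 HEK-293T cells exposed to each compound at one concentration (50) for 72 h. Viability was read from cellular conversion of MTT to formazan using a non-radioactive cell proliferation kit, and the result is given as percentage inhibition of cells.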

Compound	MIC [1]	inhibition at 72 h, 50 ug/mL [2]	MIC50 [1]
Cn1cc(-c2ccc3nc(C(=O)NCc4ccc(F)cc4)cn3c2)cn1	25 µg/mL (≈ 71.6 µM)	36.1%	
Nc1ncccc1-c1ccc2nc(C(=O)NCc3ccc(F)cc3)cn2c1	25 µg/mL (≈ 69.2 µM)	40.8%	
O=C(NCc1ccc(F)cc1)c1cn2cc(-c3cccc4ncccc34)ccc2n1	25 µg/mL (≈ 63.1 µM)	28.1%	
O=C(O)CCc1ccc(-c2ccc3nc(C(=O)NCc4ccc(F)cc4)cn3c2)cc1	> 50 µg/mL		
Cn1cc(-c2ccc3nc(C(=O)NCc4ccco4)cn3c2)cn1	> 50 µg/mL		
Nc1ncccc1-c1ccc2nc(C(=O)NCc3ccco3)cn2c1	25 µg/mL (≈ 75 µM)	26.1%	
O=C(NCc1ccco1)c1cn2cc(-c3cccc4ncccc34)ccc2n1	25 µg/mL (≈ 67.9 µM)	24.8%	
O=C(NCc1ccco1)c1cn2cc(-c3cnn(CCN4CCOCC4)c3)ccc2n1	12.5 µg/mL (≈ 29.7 µM)	34.1%	
CN1CCN(C(=O)c2ccc(-c3ccc4nc(C(=O)NCc5ccco5)cn4c3)cc2)CC1	25 µg/mL (≈ 56.4 µM)	30.1%	
O=C(NCc1ccncc1)c1cn2cc(-c3ccc(Cl)cc3)ccc2n1	6.25 µg/mL (≈ 17.2 µM)	26.1%	
COc1ccccc1-c1ccc2nc(C(=O)NCc3ccncc3)cn2c1	12.5 µg/mL (≈ 34.9 µM)	31.6%	
Cn1cc(-c2ccc3nc(C(=O)NCc4ccc5c(c4)OCO5)cn3c2)cn1	6.25 µg/mL (≈ 16.6 µM)	25.6%	
O=C(NC1CC1)c1cn2cc(-c3cnn(CCN4CCOCC4)c3)ccc2n1	25 µg/mL (≈ 65.7 µM)	29.1%	
O=C(NCc1ccc(C(F)(F)F)cc1)c1cn2cc(-c3cccc4ncccc34)ccc2n1	25 µg/mL (≈ 56 µM)	37.8%	
O=C(NCc1ccc(C(F)(F)F)cc1)c1cn2cc(-c3cnn(CCN4CCOCC4)c3)ccc2n1	12.5 µg/mL (≈ 25.1 µM)	22.2%	
O=C(NC1CCOCC1)c1cn2cc(-c3cnn(CCN4CCOCC4)c3)ccc2n1	6.25 µg/mL (≈ 14.7 µM)	30.1%	
NNC(=O)c1ccncc1 [ISONIAZID]	0.36 µg/mL (≈ 2.63 µM)		
CO[C@H]1/C=C/O[C@@]2(C)Oc3c(C)c(O)c4c(O)c(c(/C=N/N5CCN(C)CC5)c(O)c4c3C2=O)NC(=O)/C(C)=C\C=C\[C@H](C)[C@H](O)[C@@H](C)[C@@H](O)[C@@H](C)[C@H](OC(C)=O)[C@@H]1C [RIFAMPIN]	0.02 µg/mL (≈ 0.0243 µM)		
CCc1nc2ccc(Cl)cn2c1C(=O)NCc1ccc(N2CCC(c3ccc(OC(F)(F)F)cc3)CC2)cc1 [TELACEBEC]			2.7 nM (≈ 1.5 ng/mL)

Source: ChEMBL document CHEMBL3351487, “Synthesis, molecular docking and anti-mycobacterial evaluation of new imidazo[1,2-a]pyridine-2-carboxamide derivatives” (Eur J Med Chem, 2015)
